# Measurements pooled from the literature.
# Compare with care: the assays were run in different laboratories.
# Target: Vascular endothelial growth factor receptor 2 (KDR, Homo sapiens, UniProt P35968)
SMILES,observed,action,method,concentration,endpoint,result
COCc1c(-c2cc3cc(C)cc(OC)c3s2)c2c(N)ncnn2c1CN1CCNC(=O)C1,cell-free assay,,competition with immobilised ligand,1 µM,inhibition,81%
Cn1cc(-c2cc(F)cc(N3CCn4c(cc5c4CCCC5)C3=O)c2CO)cc(Nc2ccc(N3CCN(C4COC4)CC3)cn2)c1=O,enzyme activity,inhibitor,,0.1 µM,inhibition,12%
C#Cc1n[nH]c2c(-c3cn([C@@H](C)c4ccccn4)c(=O)[nH]c3=O)cc(F)cc12,enzyme activity,inhibitor,,0.1 µM,inhibition,6.6%
COc1ccc2c(c1)/C(=C/c1cnc[nH]1)C(=O)N2,cell-free assay,,,0.5 µM,remaining signal,78.7%
C#Cc1n[nH]c2c(-c3cn([C@@H](C)c4ccccc4)c(=O)[nH]c3=O)cc(F)cc12,enzyme activity,inhibitor,,0.1 µM,inhibition,5.3%
Nc1ncc(-c2nc(N3CCOCC3)nc(N3CCOCC3)n2)c(C(F)F)n1,cell-free assay,,competition with immobilised ligand,10 µM,remaining binding,41%
Cn1cncc1[C@](O)(COc1ccc(C#N)cc1-c1ccc(OC(F)(F)F)cc1)c1ccc(C#N)cc1,cell-free assay,,competition with immobilised ligand,1 µM,remaining binding,96%
COc1ncccc1-c1cnn2ccc(N3CCN(C(=O)OC(C)C)CC3)nc12,binding,,competition with immobilised ligand,1 µM,remaining binding,100%
Cc1nn(C)cc1-c1nc2c(N3CCN(Cc4ccc(Cl)cc4)CC3)c(Cl)cnc2[nH]1,binding,,competition with immobilised ligand,1 µM,remaining binding,12%
O=c1[nH]c2ccccc2n1C1CCN(Cc2ccc(-c3[nH]c4cc5ncnc5cc4nc3-c3ccccc3)cc2)CC1,cell-free assay,,,0.5 µM,remaining signal,90.9%
